This passage reports IC50, Activity and inhibition results from ChEMBL document CHEMBL4024748, “Development of Potent Type I Protein Arginine Methyltransferase (PRMT) Inhibitors of Leukemia Cell Proliferation” (J Med Chem, 2017).

The term IC50 denotes the concentration needed to halve the response being measured.

Calls of active or inactive are those of the source. The calls are words filed in the database; no cut-off is given here.

Assay [1] has as its target Protein arginine N-methyltransferase 3 (Homo sapiens, UniProt O60678). Put plainly: Inhibition of PRMT3 (unknown origin) incubated for 15 mins followed by substrate addition measured after 60 mins by AlphaLisa method. In outline:
(§1)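 AlphaLISA. Enzyme and substrate in 1x assay buffer, compound at 1% DMSO final. Enzyme preincubated with compound 15 min at room temperature, then substrate added. Reaction 60 min at room temperature, then bead mix added and incubated 60 min under subdued light before signal read.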
A general note: Alpha assays give light when donor and acceptor beads are brought close together.

Assay [2] has as its system MV4-11. The assay is described as follows: Antiproliferative activity against human MV4-11 cells assessed as decrease in cell viability at 0.1 to 1000 uM by Cell-Titer Glo assay. It counts as functional, cell-based. To be noted: TDE = time-dependent effect. The gist of the method:
(§2)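 Cells kept at 37°C, 5% CO2, exposed to compound or DMSO control for 96 h. Viability read by CellTiter-Glo luminescence after 2 min shaking to lyse and 10 min at room temperature. Triplicate wells, normalised to control cells. For long-term growth, log-phase seeding densities; cells counted and replated to the starting density with fresh compound on days 4 and 8.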

For assay [3], the system named is KMS-11. The assay is described as follows: Cytotoxicity against human KMS11 cells assessed as decrease in cell viability after 96 hrs by Cell-Titer Glo assay. The class given is functional, cell-based. The gist of the method:
as §2

Assay [4] has as its system MV4-11. The assay is described as follows: Antiproliferative activity against human MV4-11 cells assessed as decrease in cell viability measured at day 8 by Cell-Titer Glo assay. The class given is functional, cell-based. To be noted: MV4-11, 192 h. The gist of the method:
as §2

In assay [5] the test system is MV4-11. Put plainly: Cytotoxicity against human MV4-11 cells assessed as decrease in cell viability at 6.25 to 12.5 uM after 96 hrs by Cell-Titer Glo assay. It counts as functional, cell-based. The gist of the method:
as §2

Assay [6] addresses Protein arginine N-methyltransferase 1 (Rattus norvegicus) (UniProt Q63009). The assay is described as follows: Non-competitive inhibition of rat His-tagged PRMT1 (11 to 353 residues) expressed in Escherichia coli BL21(DE3) in presence of varying concentrations of biotinylated H4 peptide (1 to 21 residues) substrate and fixed [3H]SAM concentration. The gist of the method: (§3)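 Kinetic mode-of-action study using the radiolabel method with His6-rPRMT1(11–353). IC50 measured at varied peptide substrate or varied SAM concentrations, with the other component fixed. 15 min enzyme–compound preincubation, then 60 min reaction at RT with [3H]-SAM, Flashplate capture and Microbeta counting.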

Assay [7] has as its target DNMT3A2/3L complex (Homo sapiens) (UniProt Q9Y6K1+Q9UJW3). Put plainly: Inhibition of DNMT3A/3L (unknown origin) at 100 uM incubated for 15 mins followed by substrate addition measured after 60 mins by radioisotope assay. It counts as protein-complex assay.
Assay [8] relates to U-937. Put plainly: Cytotoxicity against human U937 cells assessed as decrease in cell viability after 96 hrs by Cell-Titer Glo assay. It counts as functional, cell-based. In outline:
as §2

The target in assay [9] is Histone-lysine N-methyltransferase PRDM9 (Homo sapiens) (UniProt Q9NQV7). Put plainly: Inhibition of PRDM9 (unknown origin) at 100 uM incubated for 15 mins followed by substrate addition measured after 60 mins by AlphaLisa method. The gist of the method:
as §1

The target of assay [10] is Protein arginine N-methyltransferase 1 (Rattus norvegicus) (UniProt Q63009). The assay is described as follows: Binding affinity to rat His-tagged PRMT1 (11 to 353 residues) expressed in Escherichia coli BL21(DE3) at 200 uM by STD-NMR spectroscopic method. In outline:
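Rat PRMT1 (11–353), N-His6, expressed in E. coli BL21(DE3) with 0.4 mM IPTG at 16°C. Purified by Ni affinity and Superdex200. NMR used 5 µM PRMT1 in phosphate buffer pH 7.4 (20 mM NaH2PO4, 20 mM Na2HPO4, 100 mM NaCl) in D2O. Ligand at 200 µM in 5% DMSO-d6. CPMG run with 5, 2 and 1 µM PRMT1, plus STD.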

For assay [11], the target named is Histone-lysine N-methyltransferase EZH2 (Homo sapiens) (UniProt Q15910). Put plainly: Inhibition of EZH2 (unknown origin) at 50 uM incubated for 15 mins followed by substrate addition measured after 60 mins by radioisotope assay.
Chain of Histone-lysine N-methyltransferase EZH2 (Homo sapiens) (Q15910 whole entry, looked up, the tested form may be a part): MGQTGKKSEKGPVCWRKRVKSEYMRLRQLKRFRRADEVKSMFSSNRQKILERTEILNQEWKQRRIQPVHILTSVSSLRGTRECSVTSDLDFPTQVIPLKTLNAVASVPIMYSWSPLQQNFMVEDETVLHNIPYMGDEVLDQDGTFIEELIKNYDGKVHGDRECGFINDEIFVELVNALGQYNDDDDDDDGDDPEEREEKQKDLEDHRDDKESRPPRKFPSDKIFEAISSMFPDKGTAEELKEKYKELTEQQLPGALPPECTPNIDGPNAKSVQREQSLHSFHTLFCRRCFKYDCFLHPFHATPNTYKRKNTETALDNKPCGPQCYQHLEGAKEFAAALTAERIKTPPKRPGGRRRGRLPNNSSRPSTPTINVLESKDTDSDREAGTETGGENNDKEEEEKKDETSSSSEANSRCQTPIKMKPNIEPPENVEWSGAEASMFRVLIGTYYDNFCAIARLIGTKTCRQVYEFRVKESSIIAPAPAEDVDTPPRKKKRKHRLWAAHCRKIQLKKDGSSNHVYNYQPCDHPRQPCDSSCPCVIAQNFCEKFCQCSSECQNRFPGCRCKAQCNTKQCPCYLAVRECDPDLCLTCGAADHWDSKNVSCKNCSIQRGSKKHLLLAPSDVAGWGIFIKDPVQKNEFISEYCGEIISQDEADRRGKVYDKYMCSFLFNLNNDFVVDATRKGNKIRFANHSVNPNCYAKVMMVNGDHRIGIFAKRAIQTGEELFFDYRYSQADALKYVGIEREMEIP
The target of assay [12] is Protein arginine N-methyltransferase 1 (Rattus norvegicus, UniProt Q63009). Put plainly: Inhibition of rat His-tagged PRMT1 (11 to 353 residues) expressed in Escherichia coli BL21(DE3) incubated for 15 mins followed by substrate addition measured after 60 mins by AlphaLisa method. In outline: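 AlphaLISA IC50 run. Compound dispensed to 1% DMSO final, enzyme in 1x assay buffer preincubated 15 min at room temperature. Substrate added and reacted 60 min at RT, then AlphaLISA bead mix added for 60 min at RT in subdued light. IC50 taken from the dose-response fit.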
Chain of Protein arginine N-methyltransferase 1 (Q63009 whole entry, the tested form may be a part): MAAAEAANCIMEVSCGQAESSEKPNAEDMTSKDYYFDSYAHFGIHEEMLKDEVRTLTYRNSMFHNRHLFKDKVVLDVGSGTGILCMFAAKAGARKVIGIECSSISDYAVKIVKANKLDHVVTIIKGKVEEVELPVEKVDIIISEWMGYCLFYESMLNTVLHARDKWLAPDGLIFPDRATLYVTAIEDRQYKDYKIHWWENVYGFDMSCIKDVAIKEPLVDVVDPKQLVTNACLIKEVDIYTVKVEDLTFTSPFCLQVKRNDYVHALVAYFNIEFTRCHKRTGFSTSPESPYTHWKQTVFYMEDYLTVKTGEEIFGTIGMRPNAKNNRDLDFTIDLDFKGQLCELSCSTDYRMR

The target of assay [13] is Protein arginine N-methyltransferase 1 (Rattus norvegicus) (UniProt Q63009). The assay is described as follows: Uncompetitive inhibition of rat His-tagged PRMT1 (11 to 353 residues) expressed in Escherichia coli BL21(DE3) using biotinylated H4 peptide (1 to 21 residues) as substrate in presence of varying concentrations of [3H]SAM. In outline: as §3
Chain of Protein arginine N-methyltransferase 1 (Rattus norvegicus) (Q63009 whole entry, looked up, the tested form may be a part): as the sequence (Q63009 whole entry, the tested form may be a part) above
For assay [14], the target named is Histone-lysine N-methyltransferase SUV39H1 (Homo sapiens) (UniProt O43463). The assay is described as follows: Inhibition of SUV39H1 (unknown origin) at 50 uM incubated for 15 mins followed by substrate addition measured after 60 mins by AlphaLisa method. In outline: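 SUV39H1 AlphaLISA at 50 and 100 µM compound, 1% DMSO final. Enzyme preincubated 15 min at room temperature, substrate reaction 60 min at RT. Bead mix then added for 60 min at RT in subdued light before signal collection.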
Chain of Histone-lysine N-methyltransferase SUV39H1 (Homo sapiens) (O43463 whole entry): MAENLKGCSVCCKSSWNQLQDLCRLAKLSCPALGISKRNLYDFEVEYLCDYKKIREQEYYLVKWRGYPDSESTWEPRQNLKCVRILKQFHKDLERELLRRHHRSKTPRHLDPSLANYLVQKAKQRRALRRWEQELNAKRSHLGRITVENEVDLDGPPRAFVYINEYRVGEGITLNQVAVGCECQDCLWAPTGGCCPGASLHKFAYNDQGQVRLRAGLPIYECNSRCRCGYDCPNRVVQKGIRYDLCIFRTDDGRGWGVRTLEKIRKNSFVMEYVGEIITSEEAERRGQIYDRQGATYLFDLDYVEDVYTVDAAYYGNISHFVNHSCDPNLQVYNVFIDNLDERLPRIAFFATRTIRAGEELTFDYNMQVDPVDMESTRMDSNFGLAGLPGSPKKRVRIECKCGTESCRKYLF

The target in assay [15] is Histone-lysine N-methyltransferase EZH2 (Homo sapiens) (UniProt Q15910). The assay is described as follows: Inhibition of EZH2 (unknown origin) at 100 uM incubated for 15 mins followed by substrate addition measured after 60 mins by radioisotope assay.
The target in assay [16] is N-lysine methyltransferase SMYD2 (Homo sapiens) (UniProt Q9NRG4). The assay is described as follows: Inhibition of SMYD2 (unknown origin) at 100 uM incubated for 15 mins followed by substrate addition measured after 240 mins by AlphaLisa method. The gist of the method:
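SMYD2 AlphaLISA at 50 and 100 µM compound, 1% DMSO final. Enzyme preincubated 15 min at RT, then substrate added and reacted 240 min at RT. Bead mix added and incubated 60 min at RT in subdued light before reading.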

The subject of assay [17] is MV4-11. Put plainly: Downregulation of HOXA9 mRNA levels in human MV4-11 cells by qRT-PCR analysis. It counts as functional, cell-based. In outline: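 MV4-11 cells treated with compound. mRNA measured by SYBR Green qRT-PCR with B2M as internal control. Fold change from ΔΔCt. Samples run in triplicate, mean ± SD.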
(In general: Real-time PCR tracks product formation cycle by cycle.)

Assay [18] addresses Histone-lysine N-methyltransferase, H3 lysine-79 specific (Homo sapiens) (UniProt Q8TEK3). Put plainly: Inhibition of DOT1L (unknown origin) at 50 uM incubated for 15 mins followed by substrate addition measured after 60 mins by Alpha screen assay. In outline: (§4)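 DOT1L by AlphaScreen. Enzyme and substrate in 1x assay buffer, compound at 1% DMSO final. Enzyme preincubated with compound 15 min at room temperature, substrate added, reaction 60 min at room temperature. Acceptor/donor bead mix added and incubated 60 min at room temperature under subdued light.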

Assay [19] shares this target. The assay is described as follows: Inhibition of DOT1L (unknown origin) at 100 uM incubated for 15 mins followed by substrate addition measured after 60 mins by Alpha screen assay. The gist of the method:
as §4

Assay [20] concerns KOPN-8. Put plainly: Cytotoxicity against human KOPN8 cells assessed as decrease in cell viability after 96 hrs by Cell-Titer Glo assay. It counts as functional, cell-based. In outline:
as §2

Chain of Histone-lysine N-methyltransferase, H3 lysine-79 specific (Homo sapiens) (Q8TEK3 whole entry, looked up): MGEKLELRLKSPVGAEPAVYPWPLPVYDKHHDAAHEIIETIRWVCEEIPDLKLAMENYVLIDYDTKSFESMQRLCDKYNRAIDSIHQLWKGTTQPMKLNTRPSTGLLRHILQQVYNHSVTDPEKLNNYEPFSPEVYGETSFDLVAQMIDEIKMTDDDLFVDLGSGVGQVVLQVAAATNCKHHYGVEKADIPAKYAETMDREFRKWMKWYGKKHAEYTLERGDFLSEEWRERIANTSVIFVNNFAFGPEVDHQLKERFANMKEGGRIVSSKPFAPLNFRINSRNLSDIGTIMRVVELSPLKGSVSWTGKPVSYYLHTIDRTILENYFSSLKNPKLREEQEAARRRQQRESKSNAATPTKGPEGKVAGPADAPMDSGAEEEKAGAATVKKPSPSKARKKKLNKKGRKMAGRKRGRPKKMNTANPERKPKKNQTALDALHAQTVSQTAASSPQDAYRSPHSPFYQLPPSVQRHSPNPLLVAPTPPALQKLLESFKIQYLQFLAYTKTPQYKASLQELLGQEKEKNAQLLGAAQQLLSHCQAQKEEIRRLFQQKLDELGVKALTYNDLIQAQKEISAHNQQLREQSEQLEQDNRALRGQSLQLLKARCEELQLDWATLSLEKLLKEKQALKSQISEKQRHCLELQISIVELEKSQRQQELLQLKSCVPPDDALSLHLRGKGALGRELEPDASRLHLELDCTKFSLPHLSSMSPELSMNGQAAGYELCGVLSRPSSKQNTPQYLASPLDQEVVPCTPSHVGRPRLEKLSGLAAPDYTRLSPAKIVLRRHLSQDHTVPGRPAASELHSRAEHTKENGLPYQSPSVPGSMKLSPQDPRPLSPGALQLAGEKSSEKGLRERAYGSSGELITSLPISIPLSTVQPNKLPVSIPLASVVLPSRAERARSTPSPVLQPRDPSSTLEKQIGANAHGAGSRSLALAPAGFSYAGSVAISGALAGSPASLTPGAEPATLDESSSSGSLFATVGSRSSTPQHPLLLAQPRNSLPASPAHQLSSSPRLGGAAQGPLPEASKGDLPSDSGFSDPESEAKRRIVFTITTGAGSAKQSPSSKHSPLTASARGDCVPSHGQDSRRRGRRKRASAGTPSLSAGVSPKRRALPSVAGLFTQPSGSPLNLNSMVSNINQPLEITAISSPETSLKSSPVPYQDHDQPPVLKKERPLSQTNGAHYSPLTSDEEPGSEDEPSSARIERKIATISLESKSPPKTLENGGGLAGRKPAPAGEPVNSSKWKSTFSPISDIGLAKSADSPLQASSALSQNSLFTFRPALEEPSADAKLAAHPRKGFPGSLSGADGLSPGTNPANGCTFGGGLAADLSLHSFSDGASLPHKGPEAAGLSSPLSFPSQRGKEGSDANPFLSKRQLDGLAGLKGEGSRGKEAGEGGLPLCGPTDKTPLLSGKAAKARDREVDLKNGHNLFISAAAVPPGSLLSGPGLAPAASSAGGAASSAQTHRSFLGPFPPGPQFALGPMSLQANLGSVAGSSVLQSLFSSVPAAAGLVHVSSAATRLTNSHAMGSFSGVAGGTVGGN
Chain of Histone-lysine N-methyltransferase PRDM9 (Homo sapiens) (Q9NQV7 whole entry): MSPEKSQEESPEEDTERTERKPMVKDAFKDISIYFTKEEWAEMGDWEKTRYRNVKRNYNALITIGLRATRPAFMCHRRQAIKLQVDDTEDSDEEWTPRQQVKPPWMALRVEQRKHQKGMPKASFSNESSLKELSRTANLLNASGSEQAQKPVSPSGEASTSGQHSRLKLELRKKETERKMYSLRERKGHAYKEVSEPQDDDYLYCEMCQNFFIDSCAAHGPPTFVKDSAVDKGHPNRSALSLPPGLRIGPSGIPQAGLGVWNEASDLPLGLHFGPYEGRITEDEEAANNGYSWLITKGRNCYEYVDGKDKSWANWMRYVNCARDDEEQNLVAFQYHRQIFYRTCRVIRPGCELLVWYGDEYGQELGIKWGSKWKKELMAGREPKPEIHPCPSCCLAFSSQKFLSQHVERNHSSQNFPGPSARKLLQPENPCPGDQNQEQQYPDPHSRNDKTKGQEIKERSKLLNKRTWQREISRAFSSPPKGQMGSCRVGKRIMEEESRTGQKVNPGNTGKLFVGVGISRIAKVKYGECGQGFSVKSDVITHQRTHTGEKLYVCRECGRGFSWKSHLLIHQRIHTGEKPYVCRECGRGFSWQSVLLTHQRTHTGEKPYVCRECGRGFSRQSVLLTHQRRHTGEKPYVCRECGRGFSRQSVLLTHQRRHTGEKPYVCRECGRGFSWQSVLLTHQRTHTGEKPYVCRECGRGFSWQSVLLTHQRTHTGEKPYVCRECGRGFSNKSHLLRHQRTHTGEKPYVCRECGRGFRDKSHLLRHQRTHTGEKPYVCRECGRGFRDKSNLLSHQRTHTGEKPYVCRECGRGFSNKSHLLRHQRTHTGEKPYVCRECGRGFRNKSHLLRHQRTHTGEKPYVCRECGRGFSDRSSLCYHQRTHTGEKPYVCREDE
Chain of Protein arginine N-methyltransferase 3 (O60678 whole entry): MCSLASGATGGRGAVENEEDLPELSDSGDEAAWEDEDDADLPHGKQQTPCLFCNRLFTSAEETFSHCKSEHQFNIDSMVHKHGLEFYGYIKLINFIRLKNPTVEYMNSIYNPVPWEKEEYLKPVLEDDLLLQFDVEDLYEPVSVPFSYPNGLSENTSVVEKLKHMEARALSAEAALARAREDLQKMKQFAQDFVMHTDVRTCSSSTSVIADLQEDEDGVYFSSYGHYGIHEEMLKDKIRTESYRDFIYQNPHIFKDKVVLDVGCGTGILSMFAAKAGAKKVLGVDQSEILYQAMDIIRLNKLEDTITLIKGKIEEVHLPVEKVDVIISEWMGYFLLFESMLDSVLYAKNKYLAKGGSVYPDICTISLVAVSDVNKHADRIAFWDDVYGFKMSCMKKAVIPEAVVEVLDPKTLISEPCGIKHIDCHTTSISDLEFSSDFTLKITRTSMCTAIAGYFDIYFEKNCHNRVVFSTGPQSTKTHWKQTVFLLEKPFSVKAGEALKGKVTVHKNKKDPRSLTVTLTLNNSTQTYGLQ
Chain of N-lysine methyltransferase SMYD2 (Homo sapiens) (Q9NRG4 whole entry): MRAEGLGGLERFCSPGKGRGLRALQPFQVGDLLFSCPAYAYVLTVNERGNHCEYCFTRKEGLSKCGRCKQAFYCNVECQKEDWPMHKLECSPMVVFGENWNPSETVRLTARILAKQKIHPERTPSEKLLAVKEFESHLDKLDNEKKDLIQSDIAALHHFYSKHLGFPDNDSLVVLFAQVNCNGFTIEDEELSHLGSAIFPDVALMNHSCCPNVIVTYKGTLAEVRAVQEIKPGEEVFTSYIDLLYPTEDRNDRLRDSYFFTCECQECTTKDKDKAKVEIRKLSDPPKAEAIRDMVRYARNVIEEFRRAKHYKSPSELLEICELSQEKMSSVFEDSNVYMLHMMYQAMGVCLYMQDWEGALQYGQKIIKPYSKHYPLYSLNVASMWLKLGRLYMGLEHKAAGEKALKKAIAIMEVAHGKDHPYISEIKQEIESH

As for `CN(CCN)Cc1ccccc1Sc1ccccc1Cl`, the IC50 in [1] was determined as 22 nM; in assay [4], 3210 nM; in assay [12], 1.1 nM. The Activity entry in assay [2] was “Tde”; in assay [3] it was “Dose-dependent effect”; in assay [8], “Dose-dependent effect”; in [17], “Dose-dependent effect”; in assay [20] it was “Dose-dependent effect”. Moreover, the outcome in assay [5] and in [10] was Active. Further, the inhibition entry in [6], in assay [7], in assay [9], in [11], in assay [13] and in assay [14] was “Active” in each case. Also, the inhibition entry in [15], in assay [16], in assay [18] and in assay [19] was “Active” in each case.
